Rows were chosen to be rich in hits. Some 0.83% of all compounds tested hit in one or more screens of this group.
RGS4-Gao reg = human RGS4-Galphao interaction regulation; Multiplexed bead flow cytometry, RGS4-Galphao binding; actives lie on both sides; binding response (% of control), % at 10 µM; actives 0.33% (n = 220,000); AID 1415; in the data active = binding response below about 49% or above about 150%; inactive = in between;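 note: fluorescent Galphao activated with aluminum fluoride binding bead-coupled RGS4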
ABCG2 inh = inhibitors of human ABCG2 transporter, ABCB1 counter-screen; Q9UNQ0; IgMXP3 cells, JC-1 efflux, flow cytometry; inhibition, % at 6.6 µM; actives 0.1% (n = 190,000); AID 1325;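 active = inhibition above 80%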;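 note: 0% = DMSO and 100% = nicardipine control wells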
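Test system: IgMXP3 cells (ABCG2) mixed with DDAO far-red-labelled CCRF-Adr cells (ABCB1). Reagent: JC-1 transporter substrate. Compound dosing: single test compound dose, 6.6 µM final. Times: 10 min compound exposure, 25 °C. Detection: flow cytometry of retained JC-1 fluorescence. Read-out basis: efflux inhibition in percent versus controls. Controls: nicardipine and DMSO wells.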
ABCB1 block = inhibitors of human ABCB1 transporter, ABCG2 counter-screen; P08183; CCRF-Adr cells, JC-1 efflux, flow cytometry; inhibition, % at 6.6 µM; actives 0.067% (n = 190,000); AID 1326; in the data active = inhibition above about 40%;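 note: 0% = vehicle and 100% = reference inhibitor; higher value means more JC-1 retained so stronger ABCB1 efflux block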
RGS7-Gao = human RGS7-Galphao interaction regulation | P09471 | Multiplexed bead flow cytometry, RGS7-Galphao binding; actives lie on both sides | binding response (% of control), % at 10 µM | actives 0.35% (n = 220,000) | AID 1439; in the data active = binding response below about 49% or above about 150%; inconclusive = no clear call, values can overlap the other calls; inactive = in between;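 note: fluorescent Galphao held in activated GDP-AlF4 state binding bead-coupled RGS7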
RGS8-Gao reg = regulators of human RGS8-Galphao interaction; multiplexed bead flow cytometry, RGS8-Galphao binding; actives lie on both sides; response (percent of control binding), % at 10 µM; AID 1423; P09471; actives 0.34% (n = 220,000); in the data active = response below about 60% or above about 140%; inactive = in between;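 note: Galphao activated as the GDP aluminium fluoride complex binding bead-coupled RGS8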
RGS16-Gao HTS = modulates binding between human RGS16 and Galphao | bead-based flow cytometry RGS16-Galphao binding, fluorescence; actives lie on both sides | actives 0.38% (n = 220,000) | binding response (% of control), % at 10 µM | AID 1441;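 note: Galphao activated by GDP with aluminum fluoride before binding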
RGS4-Gao HTS = modulates binding between human RGS4 and Galphao; shares compounds with RGS16-Gao HTS; multiplexed bead flow cytometry, RGS–Galpha-o binding; RGS4–Galpha-o binding response, % at 10 µM; actives 99% (n = 1,600);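 note: fluorescently labeled Galpha-o bound to GDP with aluminium fluoride binding biotinylated RGS beads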
Avidin counter = biotin-avidin bead binding disruption counter-screen | inhibition, % at 10 µM | shares compounds with RGS16-Gao HTS | 1,700 tested, under 10 active | streptavidin beads, fluorescein-biotin binding, flow cytometry | AID 1783;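 active = inhibition above 50%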;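 note: median green fluorescence of gated singlet beads compared with DMSO control wells; 0% = DMSO wells and 100% = complete loss of bead fluorescence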
RGS8-Gao single = confirmation of regulators of human RGS8-Galphao interaction; shares compounds with RGS16-Gao HTS; bead-based flow cytometry RGS8-Galphao binding, fluorescence; actives lie on both sides; binding response (% of control), % at 10 µM; actives 3% (n = 1,700); in the data active = binding response below about 72% or above about 130%; inactive = in between;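 note: Galphao activated as GDP AlF4 complex before binding bead RGS8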
RGS7-Gao single = RGS7-Galphao interaction regulation, single point confirmation | shares compounds with RGS16-Gao HTS | bead-based flow cytometry RGS7-Galphao binding; actives lie on both sides | response (percent of control binding), % at 10 µM | actives 7.8% (n = 1,700) | AID 1837; in the data active = response below about 75% or above about 130%; inactive = in between;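 note: fluorescent Galphao activated with GDP and aluminum fluoride binding bead-coupled RGS7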
RGS16-Gao single = RGS16-Galphao interaction regulation, single point confirmation; shares compounds with RGS16-Gao HTS; bead-based flow cytometry, RGS16-Galphao binding; actives lie on both sides; response (% of control binding), % at 10 µM; actives 4% (n = 1,700); in the data active = response below about 74% or above about 130%; inactive = in between;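 note: Galphao activated as the GDP aluminium fluoride complex binding bead-coupled RGS16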
RGS4-Gao confirm = confirmation of regulators of human RGS4-Galphao interaction; shares compounds with RGS16-Gao HTS; RGS4-Galphao binding, multiplexed bead flow cytometry; actives lie on both sides; binding response (% of control), % at 10 µM; actives 4% (n = 1,700); AID 1840; in the data active = binding response below about 74% or above about 130%; inactive = in between
RGS19-Gao conf = RGS19-Galphao interaction regulation, single point confirmation; AID 1841; bead-based flow cytometry RGS19-Galphao binding; actives lie on both sides; actives 5% (n = 1,700); response (percent of control binding), % at 10 µM; shares compounds with RGS16-Gao HTS; in the data active = response below about 50% or above about 160%; inactive = in between;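 note: 100% = no compound control and 0% = blank background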
* hit, by the source's call; i = inactive; ? = inconclusive; · = not tested or not shown; [ ] = dose if it differs, or a comment. Unless noted, the rule behind the calls is not given here.

SMILES	RGS4-Gao reg	ABCG2 inh	ABCB1 block	RGS7-Gao	RGS8-Gao reg	RGS16-Gao HTS	Avidin counter	RGS8-Gao single	RGS7-Gao single	RGS16-Gao single	RGS4-Gao confirm	RGS19-Gao conf	others
COc1ccc(Cc2[nH]n3c(=O)c(Cl)c(C)nc3c2-c2ccccc2)cc1	98	-6	-1	99	99	103	·	·	·	·	·	·
CCN(CC)CCCNC(=O)C1c2cc(OC)c(OC)cc2C(=O)N(C)C1c1cccs1 (stereo not given)	153*[activator]	2	1	130	153*[activator]	454	-1	105	98	110	103	103
Cn1cc2c(=O)n(/N=C/c3ccccc3)cnc2n1	107	4	1	102	113	132	·	·	·	·	·	·
COc1ccc(NC(=O)c2cccnc2N2CCOCC2)cc1	101	3	1	99	101	100	·	·	·	·	·	·
CC(=O)Nc1ccc(C(=O)N(C)c2ccccc2)cc1	95	-3	-1	97	96	100	·	·	·	·	·	·
CCOC(=O)c1sc(-c2cccc(C(F)(F)F)c2)nc1O	97	·	·	?	75	96	0	100	94	100	98	90
O=C(c1nn2c(C(F)(F)F)cc(-c3cccs3)nc2c1Br)N1CCCc2ccccc21	103	7	8	103	99	93	·	·	·	·	·	·
OCC(O)C(O)C(O)C(O)c1nc2ccccc2[nH]1 (stereo not given)	97	4	0	?	96	95	·	·	·	·	·	·
COc1ccc(C)c2sc(NC(=O)C3=COCCO3)nc12	132	5	0	313*[activator]	84	109	·	·	·	·	·	·	RGS4-Gao HTS=132*
Cc1cccc(Cn2c(C)nc3c(N)c(C)c(C)cc32)c1	98	0	0	95	99	101	·	·	·	·	·	·
CCOC(=O)CSCC(=O)Nc1nnc(-c2cccc([N+](=O)[O-])c2)s1	109	18	1	113	105	112	·	·	·	·	·	·
Cn1cc(C2N3CC4(C)CN2CC(C)(C3)C4=O)c2ccccc21 (stereo not given)	102	1	0	104	104	102	·	·	·	·	·	·
N#CC1=C2SCCN2C(=O)C(C#N)C12CCCCC2 (stereo not given)	-15*	2	0	-0.9*	13*	-10*	1	101	102	104	101	103
CCCCN(C(=S)SC)C1CCS(=O)(=O)C1 (stereo not given)	101	·	·	?	102	101	·	·	·	·	·	·
COC(=O)/C=C/COc1ccccc1[N+](=O)[O-]	93	6	1	93	97	95	·	·	·	·	·	·
Cn1cccc1C1Nc2ccccc2NC2=C1C(=O)CC(C)(C)C2 (stereo not given)	60	0	0	58	58*	50	1	102	99	103	103	101	RGS4-Gao HTS=60*
CCN(CC)CCN1C(=O)c2ccccc2NC1c1ccccc1F (stereo not given)	88	4	1	90	75	23*	·	·	·	·	·	·	RGS4-Gao HTS=88*
CC[n+]1c(/C=C/C=C/N(C(C)=O)c2ccccc2)sc2ccccc21	14*	5	3	149	98	150	-3	117	243*[activator]	153*[activator]	163*[activator]	278*[activator]
O=C(/C=C\c1cccs1)c1c(O)ccc2ccc(=O)oc12	96	12	0	99	95	80	·	·	·	·	·	·
CCS(=O)(=O)c1ccc2oc(Nc3ccccc3C)nc2c1	92	7	1	88	103	97	·	·	·	·	·	·
CCOc1ccc(C(=O)NCc2cccnc2)cc1[N+](=O)[O-]	103	18	1	100	101	102	·	·	·	·	·	·
CCOC(=O)C(NC(C)=O)C(OC(C)=O)c1cccc(N(CCO)CCO)c1 (stereo not given)	100	1	0	99	99	100	·	·	·	·	·	·
CCn1c(C(=O)N2CCCC(C(=O)O)C2)cc2sccc21 (stereo not given)	93	-2	0	93	71	24*	-1	105	104	109	102	114	RGS4-Gao HTS=93*
CCc1ccc(OCC(=O)N/N=C(\C)c2ccccc2OC(F)F)cc1	103	0	0	104	102	110	·	·	·	·	·	·
Cc1cc(-c2n[nH]c(=S)n2/N=C/c2cc([N+](=O)[O-])ccc2Cl)n[nH]1	83	-11	-2	79	66	-2.0*	0	97	123	96	103	92	RGS4-Gao HTS=83*
SMILES	RGS4-Gao reg	ABCG2 inh	ABCB1 block	RGS7-Gao	RGS8-Gao reg	RGS16-Gao HTS	Avidin counter	RGS8-Gao single	RGS7-Gao single	RGS16-Gao single	RGS4-Gao confirm	RGS19-Gao conf	others
O=C(CSc1ccccc1)Nc1cc(S(=O)(=O)N2CCOCC2)ccc1N1CCOCC1	22*	0	6	?	15*	13*	-2	104	102	103	100	130
COc1ccccc1-c1nnc(SC/C(O)=C(\C#N)c2nc3ccccc3[nH]2)n1C1CCCCC1	97	8	0	101	101	101	·	·	·	·	·	·
CC(=O)OCCCNc1cc(Sc2nc3ccccc3s2)c2nonc2c1[N+](=O)[O-]	83	-1	0	96	51*	8.5*	0	78	78	82	96	26*	RGS4-Gao HTS=83*
CCC(C)Sc1nc(O)c(Cc2ccccc2)c(=O)[nH]1 (stereo not given)	128	3	1	114	108	126	·	·	·	·	·	·
COCCCNC(=O)Cn1nc(-c2ccccc2OC)ccc1=O	101	1	0	97	101	102	·	·	·	·	·	·
O=C(Nc1ccccc1Br)C1CCN(C(=O)Cc2ccccc2)CC1	97	3	0	97	90	21*	1	106	105	109	103	110	RGS4-Gao HTS=97*
CCOC(=O)C1(Cc2cccc(OC)c2)CCN(Cc2cccc3c2OCO3)CC1	99	1	3	101	101	102	·	·	·	·	·	·

Bioassay records: PubChem BioAssay, NMMLSC
